Data: paper PMC2947195 (Biochemical Journal, 2010)
Positions count from the first letter of the chain named.

Tests used:
Format in all cases: cell-based
cl-N6/C6 hRFC = target: T1, cl-N6/C6 hRFC (Homo sapiens, UniProt P41440, C220S/C246S/C30S/C33S/C365S/C396S/C458S); experiment: [3H]MTX uptake in R5 HeLa cells co-transfected with cysteine-less half-molecules; details: 0.5 μM [3H]MTX
T1 sequence (P41440 1-591 C30S/C33S/C220S): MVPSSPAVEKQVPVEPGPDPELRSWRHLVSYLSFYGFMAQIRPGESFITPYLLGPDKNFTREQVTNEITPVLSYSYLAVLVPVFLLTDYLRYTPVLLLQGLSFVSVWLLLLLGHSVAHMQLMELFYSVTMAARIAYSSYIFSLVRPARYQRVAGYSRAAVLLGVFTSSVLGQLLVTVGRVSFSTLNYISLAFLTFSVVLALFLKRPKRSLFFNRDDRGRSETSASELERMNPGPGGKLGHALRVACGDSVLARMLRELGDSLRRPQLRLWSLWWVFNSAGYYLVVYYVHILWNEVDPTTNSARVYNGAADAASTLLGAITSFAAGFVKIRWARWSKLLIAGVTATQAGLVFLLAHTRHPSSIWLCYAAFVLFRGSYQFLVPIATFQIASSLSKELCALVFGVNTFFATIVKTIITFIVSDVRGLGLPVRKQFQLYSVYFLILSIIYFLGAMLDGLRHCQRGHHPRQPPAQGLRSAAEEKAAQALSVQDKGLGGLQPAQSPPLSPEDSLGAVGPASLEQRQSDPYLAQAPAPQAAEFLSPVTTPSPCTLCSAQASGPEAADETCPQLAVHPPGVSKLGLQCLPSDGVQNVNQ
T1 sequence (P41440 227-537 C246S/C365S/C396S/C458S limits assumed): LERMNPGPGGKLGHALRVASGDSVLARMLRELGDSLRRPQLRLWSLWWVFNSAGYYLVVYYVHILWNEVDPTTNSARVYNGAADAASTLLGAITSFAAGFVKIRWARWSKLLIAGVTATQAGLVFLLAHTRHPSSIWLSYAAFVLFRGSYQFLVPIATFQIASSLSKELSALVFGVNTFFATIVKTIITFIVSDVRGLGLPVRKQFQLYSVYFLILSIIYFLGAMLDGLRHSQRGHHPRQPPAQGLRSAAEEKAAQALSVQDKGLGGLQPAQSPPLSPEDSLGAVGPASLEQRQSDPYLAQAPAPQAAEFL

[1] = target: T2, S313C hRFC (Ser^313 replaced with cysteine) (Homo sapiens, UniProt P41440, S313C); experiment: [3H]MTX uptake in transiently transfected R5 HeLa cells
T2 sequence (P41440 1-591 S313C): T1 sequence (P41440 1-591 C30S/C33S/C220S) with S30C, S33C, S220C, S313C
In short: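 Human R5 HeLa cells (transport-defective) were transiently transfected with Lipofectamine Plus, split at 24 h and assayed 24 h later. Uptake of 0.5 μM [3H]MTX ran for 2 min at 37 °C in HSM buffer (20 mM Hepes, 235 mM sucrose, pH 7.14 with MgO). Uptake was stopped with ice-cold PBS and cells solubilized in 0.5 M NaOH. Values in pmol/mg protein were normalized to HA-blot hRFC levels. Three experiments, means±S.E.M.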

S313T hRFC = target: T3, S313T hRFC (Homo sapiens, UniProt P41440, S313T); experiment: [3H]MTX transport kinetics
T3 sequence (P41440 1-591 S313T): T1 sequence (P41440 1-591 C30S/C33S/C220S) with S30C, S33C, S220C, S313T
In short: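 Human hRFC-null K500E (K562 subline) cells were electroporated (155 V, 1000 μF) with wt or Ser313-mutant hRFC. Stable clones were selected in soft agar with G418 (1 mg/ml). [3H]MTX uptake was measured over 180 s in HBSS at 37 °C in a shaking water bath and expressed as pmol/mg protein (Lowry). Kt and Vmax came from Lineweaver–Burk plots, with Vmax normalized to densitometric Western blot hRFC levels. Three experiments, means±S.E.M.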

MTX uptake relative to residual level in R5 cells (cl-N6/C6 hRFC): ~ 3 fold
decrease of MTX transport compared with wt-N6/C6 (cl-N6/C6 hRFC): ~ 40%
MTX transport [1]: abolished
Vmax (normalized)/Kt (S313T hRFC): 0.43
Kt (S313T hRFC; K500E stable transfectant, mean±S.E.M., n=3): 2.11 ± 0.54 µM
Normalized Vmax (S313T hRFC; Vmax normalized to relative hRFC level on Western blots): 0.91±0.16
SMILES: CN(Cc1cnc2nc(N)nc(N)c2n1)c1ccc(C(=O)N[C@@H](CCC(=O)O)C(=O)O)cc1 [MTX, methotrexate]
